Data as given in ChEMBL document CHEMBL1156973, “(-)-Carbodine: enantiomeric synthesis and in vitro antiviral activity against various strains of influenza virus including H5N1 (avian influenza) and novel 2009 H1N1 (swine flu)” (Bioorg Med Chem Lett, 2010).

Legend:
H5N1 subtype [1] = test: Antiviral activity against Influenza A virus Gull/PA/4175/83/H5N1 infected MDCK cells after 3 days by virus yield reduction assay; type: functional, Influenza A virus (A/gull/Pennsylvania/4175/83(H5N1)); details: 72 h
H5N1 subtype [2] = test: Antiviral activity against Influenza A virus Hong Kong/213/2003/H5N1 infected MDCK cells assessed as inhibition of virus-induced cytopathic effect after 3 days; type: functional, organism-based, Influenza A virus (A/Hong Kong/213/2003(H5N1)); details: 72 h
H5N1 subtype [3] = test: Antiviral activity against Influenza A virus Hong Kong/213/2003/H5N1 infected MDCK cells after 42 to 46 hrs by neutral red dye uptake assay; type: functional, organism-based, Influenza A virus (A/Hong Kong/213/2003(H5N1)); details: mdck
H5N1 subtype [4] = test: Antiviral activity against Influenza A virus Hong Kong/213/2003/H5N1 infected MDCK cells after 3 days by virus yield reduction assay; type: functional, Influenza A virus (A/Hong Kong/213/2003(H5N1)); details: Influenza A virus, MDCK, 72 h
Influenza A virus [5] = test: Antiviral activity against Influenza A virus Vietnam/1203/ 2004H/H5N1 infected MDCK cells assessed as inhibition of virus-induced cytopathic effect after 3 days; type: functional, organism-based, A/Viet Nam/1203/2004(H5N1); details: Influenza A virus, A/Viet Nam/1203/2004(H5N1), MDCK
Influenza A virus [6] = test: Antiviral activity against Influenza A virus Vietnam/1203/ 2004H/H5N1 infected MDCK cells after 3 days by virus yield reduction assay; type: functional, A/Viet Nam/1203/2004(H5N1)
[7] = Selectivity ratio of IC50 for MDCK cells to EC50 for inhibition of virus-induced cytopathic effect of Influenza A virus Duck/MN/1525/81/H5N1; type: cell-based; details: dog, MDCK cells; read-out: Ratio IC50/EC50
Method in brief: (§1)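 IC50 (50% inhibition of uninfected MDCK cells) divided by EC50 (concentration reducing virus-induced CPE by 50%, scored visually), both from replicate serial-dilution assays.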

[8] = Selectivity ratio of IC50 for MDCK cells to EC50 for Influenza A virus Gull/PA/4175/83/H5N1 by neutral red dye uptake assay; type: ADME, cell-based; details: dog, MDCK cells; read-out: Ratio IC50/EC50
Method in brief: (§2)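 Neutral red uptake in MDCK cells: IC50 (50% inhibition of uninfected cells) divided by EC50 (50% inhibition of virus effect), both from replicate serial-dilution assays.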

[9] = Selectivity ratio of IC50 for MDCK cells to EC90 for Influenza A virus Gull/PA/4175/83/H5N1 by virus yield reduction assay; type: ADME, cell-based; details: dog
Method in brief: (§3)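 IC50 (50% inhibition of uninfected MDCK cells) divided by EC90 (concentration reducing the infectious virus titer by 90% in the yield reduction assay).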

[10] = Selectivity ratio of IC50 for MDCK cells to EC90 for Influenza A virus Hong Kong/213/2003/H5N1 by virus yield reduction assay; type: ADME, cell-based; details: dog, MDCK cells; method in brief: as §3
[11] = Selectivity ratio of IC50 for MDCK cells to EC50 for inhibition of virus-induced cytopathic effect of Influenza A virus Vietnam/1203/ 2004H/H5N1; type: cell-based; details: dog, MDCK cells; read-out: Ratio IC50/EC50; method in brief: as §1
[12] = Selectivity ratio of IC50 for MDCK cells to EC50 for Influenza A virus Vietnam/1203/ 2004H/H5N1 by neutral red dye uptake assay; type: ADME, cell-based; details: dog, MDCK cells; read-out: Ratio IC50/EC50; method in brief: as §2
Influenza A virus [13] = test: Antiviral activity against Influenza A virus California/07/2009 /H1N1 infected MDCK cells assessed as inhibition of virus-induced cytopathic effect after 3 days; type: functional, organism-based, A/California/07/2009(H1N1); details: Influenza A virus, A/California/07/2009(H1N1), MDCK, 72 h
Influenza A virus [14] = test: Antiviral activity against Influenza A virus California/07/2009 /H1N1 infected MDCK cells after 42 to 46 hrs by neutral red dye uptake assay; type: functional, organism-based, A/California/07/2009(H1N1); details: Influenza A virus, A/California/07/2009(H1N1), MDCK
[15] = tested on: Influenza A virus (A/Puerto Rico/8/1934(H1N1)); test: Antiviral activity against Influenza A virus Solomon Islands/03/2006/H1N1 infected MDCK cells after 42 to 46 hrs by neutral red dye uptake assay; type: functional, organism-based, Influenza A virus (A/Solomon Islands/3/2006(H1N1)); details: mdck
Method in brief: (§4)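 Triplicate MDCK wells got serial compound dilutions, then ≤300 CCID50 of virus, with the same inoculum for all replicates. Antiviral effect was read by neutral red dye uptake. EC50 is the concentration giving 50% inhibition of the virus effect, as the mean of triplicates.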

[16] = tested on: Influenza A virus (A/Puerto Rico/8/1934(H1N1)); test: Antiviral activity against Influenza A virus Solomon Islands/03/2006/H1N1 infected MDCK cells after 3 days by virus yield reduction assay; type: functional, Influenza A virus (A/Solomon Islands/3/2006(H1N1)); details: Influenza A virus, MDCK, 72 h
Method in brief: (§5)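 Yield reduction assay: MDCK cells got serial compound dilutions and ≤300 CCID50 virus, in triplicate. Progeny virus was titrated. EC90 is the concentration reducing the infectious titer by 90%, as the mean of triplicates.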

Influenza A virus [17] = test: Antiviral activity against Influenza A virus Wisconsin/67/2005/H3N2 infected MDCK cells assessed as inhibition of virus-induced cytopathic effect after 3 days; type: functional, organism-based, Influenza A virus (A/Wisconsin/67/2005(H3N2)); details: Influenza A virus, MDCK, 72 h
Method in brief: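 Triplicate MDCK (ATCC CCL-34) wells got serial dilutions of compound. They were then inoculated with ≤300 CCID50, enough for ~100% CPE in control wells within 3 days, using the same inoculum for all replicates. CPE was scored visually. EC50 is the concentration reducing CPE by 50%, as the mean of triplicates.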

Influenza A virus [18] = test: Antiviral activity against Influenza A virus Wisconsin/67/2005/H3N2 infected MDCK cells after 3 days by virus yield reduction assay; type: functional, Influenza A virus (A/Wisconsin/67/2005(H3N2)); details: Influenza A virus, MDCK, 72 h; method in brief: as §5
Influenza B virus [19] = test: Antiviral activity against Influenza B virus Malaysia/2506/2004 infected MDCK cells after 42 to 46 hrs by neutral red dye uptake assay; type: functional, organism-based, B/Malaysia/2506/2004; details: Influenza B virus, B/Malaysia/2506/2004, MDCK; method in brief: as §4
Influenza B virus [20] = test: Antiviral activity against Influenza B virus Malaysia/2506/2004 infected MDCK cells after 3 days by virus yield reduction assay; type: functional, B/Malaysia/2506/2004; method in brief: as §5
[21] = Selectivity ratio of IC50 for MDCK cells to EC50 for inhibition of virus-induced cytopathic effect of Influenza A virus California/07/2009 /H1N1; type: cell-based; details: dog, MDCK cells; read-out: Ratio IC50/EC50; method in brief: as §1
[22] = Selectivity ratio of IC50 for MDCK cells to EC50 for Influenza A virus California/07/2009 /H1N1 by neutral red dye uptake assay; type: ADME, cell-based; details: dog, MDCK cells; read-out: Ratio IC50/EC50; method in brief: as §2
[23] = Selectivity ratio of IC50 for MDCK cells to EC50 for inhibition of virus-induced cytopathic effect of Influenza A virus Solomon Islands/03/2006/H1N1; type: cell-based; details: dog, mdck; method in brief: as §1
[24] = Selectivity ratio of IC50 for MDCK cells to EC50 for inhibition of virus-induced cytopathic effect of Influenza A virus Wisconsin/67/2005/H3N2; type: cell-based; details: dog, MDCK cells; read-out: Ratio IC50/EC50; method in brief: as §1
[25] = Selectivity ratio of IC50 for MDCK cells to EC50 for Influenza A virus Wisconsin/67/2005/H3N2 by neutral red dye uptake assay; type: ADME, cell-based; details: dog, mdck; method in brief: as §2
[26] = Selectivity ratio of IC50 for MDCK cells to EC90 for Influenza A virus Wisconsin/67/2005/H3N2 by virus yield reduction assay; type: ADME, cell-based; details: dog, MDCK cells; method in brief: as §3
[27] = Selectivity ratio of IC50 for MDCK cells to EC50 for inhibition of virus-induced cytopathic effect of Influenza B virus Malaysia/2506/2004; type: cell-based; details: dog, MDCK cells; read-out: Ratio IC50/EC50; method in brief: as §1
[28] = Selectivity ratio of IC50 for MDCK cells to EC50 for Influenza B virus Malaysia/2506/2004 by neutral red dye uptake assay; type: ADME, cell-based; details: dog, MDCK cells; read-out: Ratio IC50/EC50; method in brief: as §2
[29] = Selectivity ratio of IC50 for MDCK cells to EC90 for Influenza B virus Malaysia/2506/2004 by virus yield reduction assay; type: ADME, cell-based; details: dog, mdck; method in brief: as §3
H5N1 subtype [30] = test: Antiviral activity against Influenza A virus Duck/MN/1525/81/H5N1 infected MDCK cells after 42 to 46 hrs by neutral red dye uptake assay; type: functional, organism-based, Influenza A virus (A/duck/Minnesota/1525/1981(H5N1)); details: mdck
H5N1 subtype [31] = test: Antiviral activity against Influenza A virus Duck/MN/1525/81/H5N1 infected MDCK cells after 3 days by virus yield reduction assay; type: functional, Influenza A virus (A/duck/Minnesota/1525/1981(H5N1)); details: Influenza A virus, MDCK, 72 h
H5N1 subtype [32] = test: Antiviral activity against Influenza A virus Gull/PA/4175/83/H5N1 infected MDCK cells assessed as inhibition of virus-induced cytopathic effect after 3 days; type: functional, organism-based, Influenza A virus (A/gull/Pennsylvania/4175/83(H5N1)); details: Influenza A virus, MDCK, 72 h

Structure (SMILES): Nc1ccn([C@@H]2C[C@H](CO)[C@@H](O)[C@H]2O)c(=O)n1
- EC90 (H5N1 subtype [1]): 1.6 µM
- EC50 (H5N1 subtype [2]): 0.7 µM
- EC50 (H5N1 subtype [3]): 0.8 µM
- EC90 (H5N1 subtype [4]): 2.1 µM
- EC50 (Influenza A virus [5]): 0.8 µM
- EC90 (Influenza A virus [6]): 5.7 µM
- selectivity ratio [7]: > 230
- selectivity ratio [8]: > 414
- selectivity ratio [9]: > 259
- selectivity ratio [10]: > 197
- selectivity ratio [11]: > 518
- selectivity ratio [12]: > 276
- EC50 (Influenza A virus [13]): 1.3 µM
- EC50 (Influenza A virus [14]): 1.6 µM
- EC50 [15]: 0.6 µM
- EC90 [16]: 1.3 µM
- EC50 (Influenza A virus [17]): 1.6 µM
- EC90 (Influenza A virus [18]): 2.5 µM
- EC50 (Influenza B virus [19]): 0.8 µM
- EC90 (Influenza B virus [20]): 1.5 µM
- selectivity ratio [21]: > 318
- selectivity ratio [22]: > 259
- Ratio IC50/EC50 [23]: > 591
- selectivity ratio [24]: > 259
- Ratio IC50/EC50 [25]: > 207
- selectivity ratio [26]: > 166
- selectivity ratio [27]: > 690
- selectivity ratio [28]: > 518
- Ratio [29]: > 276
- EC50 (H5N1 subtype [30]): 2 µM
- EC90 (H5N1 subtype [31]): 10.5 µM
- EC50 (H5N1 subtype [32]): 0.8 µM
